This is an account of results in ChEMBL document CHEMBL1127395, “Synthesis and antimicrobial activity of novel 3-[(aminopyrimidiniumyl)thio]methyl cephalosporins” (1994).

Values after ≈ are worked out from the molar mass of the structure shown. Bounds are passed on as bounds.

The first experiment concerns Klebsiella aerogenes. As to the kind of experiment: In vitro minimum inhibitory concentration for Enterobacter aerogenes (ATCC-29751) by agar dilution method. The format is functional. To be noted: Klebsiella aerogenes; read-out: MIC. The procedure, abridged:
(§1)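 Two-fold serial dilutions of each compound dispersed in Mueller-Hinton agar; plates spot-inoculated with 2 μL of standard test strain at 10^7 CFU/mL, incubated 37 °C for 20 h; MIC read as lowest concentration inhibiting growth.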
A general note: Agar dilution tests growth on a series of plates holding different concentrations.
Consider `CCC[n+]1c(N)cc(N)nc1SCC1=C(C(=O)[O-])N2C(=O)C(NC(=O)/C(=N\OC(C)(C)C(=O)O)c3cnc(N)s3)C2SC1` (stereo unspecified), for which the MIC – broadly, the least concentration at which growth counts as inhibited – stood at 2 mg/L (≈ 3.07 µM).
For the molecule `CC(C)(O/N=C(\C(=O)NC1C(=O)N2C(C(=O)O)=C(CSc3nc(O)cc(O)n3)CSC12)c1cnc(N)s1)C(=O)O` (stereo unspecified), the minimum inhibitory concentration (MIC) was 32 mg/L (≈ 52.3 µM).
As for `CC(C)(O/N=C(\C(=O)NC1C(=O)N2C(C(=O)[O-])=C(CSc3nc(N)cc(N)[n+]3N)CSC12)c1cnc(N)s1)C(=O)O` (stereo unspecified), the MIC came out at 1 mg/L (≈ 1.6 µM).

Another experiment concerns Staphylococcus aureus. As to the kind of experiment: In vitro minimum inhibitory concentration for Staphylococcus aureus (ATCC 6538p) by agar dilution method.
Settings: not given
As for `CCC[n+]1c(N)cc(N)nc1SCC1=C(C(=O)[O-])N2C(=O)C(NC(=O)/C(=N\OC(C)(C)C(=O)O)c3cnc(N)s3)C2SC1` (stereo unspecified), the MIC came out at 2 mg/L (≈ 3.07 µM).

In a further experiment the test system is Staphylococcus aureus. As to the kind of experiment: In vitro minimum inhibitory concentration for Staphylococcus aureus (ATCC 6538p) by agar dilution method. The format is functional. To be noted: Staphylococcus aureus, ATCC 6538p; read-out: MIC. The method, boiled down: as §1
Consider `CC(C)(O/N=C(\C(=O)NC1C(=O)N2C(C(=O)O)=C(CSc3nc(O)cc(O)n3)CSC12)c1cnc(N)s1)C(=O)O` (stereo unspecified), for which the MIC was above 128 mg/L.
Same read-out and setting: then `CC(C)(O/N=C(\C(=O)NC1C(=O)N2C(C(=O)[O-])=C(CSc3nc(N)cc(N)[n+]3N)CSC12)c1cnc(N)s1)C(=O)O` (stereo unspecified), with 4 mg/L (≈ 6.4 µM).

The next experiment has as its system Salmonella typhimurium. The experiment is described as follows: In vitro minimum inhibitory concentration for Salmonella Typhimurium (ATCC-14028) by agar dilution method. It counts as functional, Salmonella enterica subsp. enterica serovar Typhimurium. To be noted: Salmonella enterica; read-out: MIC. The procedure, abridged: as §1
For the molecule `CCC[n+]1c(N)cc(N)nc1SCC1=C(C(=O)[O-])N2C(=O)C(NC(=O)/C(=N\OC(C)(C)C(=O)O)c3cnc(N)s3)C2SC1` (stereo unspecified), the MIC was determined as 0.25 mg/L (≈ 0.384 µM).
With `CC(C)(O/N=C(\C(=O)NC1C(=O)N2C(C(=O)O)=C(CSc3nc(O)cc(O)n3)CSC12)c1cnc(N)s1)C(=O)O` (stereo unspecified), the MIC is 8 mg/L (≈ 13.1 µM).
`CC(C)(O/N=C(\C(=O)NC1C(=O)N2C(C(=O)[O-])=C(CSc3nc(N)cc(N)[n+]3N)CSC12)c1cnc(N)s1)C(=O)O` (stereo unspecified): the MIC was found to be 0.13 mg/L (≈ 0.208 µM).

The test system of a further experiment is Klebsiella pneumoniae. As to the kind of experiment: In vitro minimum inhibitory concentration for Klebsiella pneumoniae (ATCC-10031) by agar dilution method. The format is functional. To be noted: Klebsiella pneumoniae; read-out: MIC.
Take `CCC[n+]1c(N)cc(N)nc1SCC1=C(C(=O)[O-])N2C(=O)C(NC(=O)/C(=N\OC(C)(C)C(=O)O)c3cnc(N)s3)C2SC1` (stereo unspecified): the minimal inhibitory concentration (MIC) amounted to 0.13 mg/L (≈ 0.199 µM).
The same measure, in the same setting: then `CC(C)(O/N=C(\C(=O)NC1C(=O)N2C(C(=O)O)=C(CSc3nc(O)cc(O)n3)CSC12)c1cnc(N)s1)C(=O)O` (stereo unspecified), with 2 mg/L (≈ 3.27 µM).
On to `CC(C)(O/N=C(\C(=O)NC1C(=O)N2C(C(=O)[O-])=C(CSc3nc(N)cc(N)[n+]3N)CSC12)c1cnc(N)s1)C(=O)O` (stereo unspecified), for which the MIC is 0.06 mg/L (≈ 0.096 µM).

In a further experiment the test system is Pseudomonas aeruginosa. As to the kind of experiment: In vitro minimum inhibitory concentration for Pseudomonas aeruginosa (ATCC 10145) by agar dilution method.
Settings: not given
It counts as functional. The method, boiled down:
as §1
With `CCC[n+]1c(N)cc(N)nc1SCC1=C(C(=O)[O-])N2C(=O)C(NC(=O)/C(=N\OC(C)(C)C(=O)O)c3cnc(N)s3)C2SC1` (stereo unspecified), inhibition of growth (MIC) required 4 mg/L (≈ 6.14 µM).
Still for that read-out and setting: then `CC(C)(O/N=C(\C(=O)NC1C(=O)N2C(C(=O)O)=C(CSc3nc(O)cc(O)n3)CSC12)c1cnc(N)s1)C(=O)O` (stereo unspecified), with 32 mg/L (≈ 52.3 µM).
Still for that read-out and setting: then `CC(C)(O/N=C(\C(=O)NC1C(=O)N2C(C(=O)[O-])=C(CSc3nc(N)cc(N)[n+]3N)CSC12)c1cnc(N)s1)C(=O)O` (stereo unspecified), with 1 mg/L (≈ 1.6 µM).

A further experiment has as its system Serratia marcescens. The experiment is described as follows: In vitro minimum inhibitory concentration for Serratia marcescens (ATCC-27117) by agar dilution method. It counts as functional. To be noted: Serratia marcescens; read-out: MIC. The method, boiled down:
as §1
`CCC[n+]1c(N)cc(N)nc1SCC1=C(C(=O)[O-])N2C(=O)C(NC(=O)/C(=N\OC(C)(C)C(=O)O)c3cnc(N)s3)C2SC1` (stereo unspecified): the MIC turned out to be 0.25 mg/L (≈ 0.384 µM).
In the case of `CC(C)(O/N=C(\C(=O)NC1C(=O)N2C(C(=O)O)=C(CSc3nc(O)cc(O)n3)CSC12)c1cnc(N)s1)C(=O)O` (stereo unspecified), the MIC was found to be 4 mg/L (≈ 6.54 µM).
In the case of `CC(C)(O/N=C(\C(=O)NC1C(=O)N2C(C(=O)[O-])=C(CSc3nc(N)cc(N)[n+]3N)CSC12)c1cnc(N)s1)C(=O)O` (stereo unspecified), the MIC was 0.06 mg/L (≈ 0.096 µM).

The next experiment has as its system Proteus vulgaris. The experiment is described as follows: In vitro minimum inhibitory concentration for Proteus vulgaris (ATCC-6059) by agar dilution method. To be noted: Proteus vulgaris; read-out: MIC. It counts as functional. The method, boiled down: as §1
`CCC[n+]1c(N)cc(N)nc1SCC1=C(C(=O)[O-])N2C(=O)C(NC(=O)/C(=N\OC(C)(C)C(=O)O)c3cnc(N)s3)C2SC1` (stereo unspecified): the MIC is 0.06 mg/L (≈ 0.0921 µM).
Turning to `CC(C)(O/N=C(\C(=O)NC1C(=O)N2C(C(=O)O)=C(CSc3nc(O)cc(O)n3)CSC12)c1cnc(N)s1)C(=O)O` (stereo unspecified), the MIC is 0.25 mg/L (≈ 0.409 µM).
For the molecule `CC(C)(O/N=C(\C(=O)NC1C(=O)N2C(C(=O)[O-])=C(CSc3nc(N)cc(N)[n+]3N)CSC12)c1cnc(N)s1)C(=O)O` (stereo unspecified), the minimal inhibitory concentration (MIC) stood at 0.02 mg/L (≈ 0.032 µM).

Another experiment has as its system Escherichia coli. The experiment is described as follows: In vitro minimum inhibitory concentration for Escherichia coli (ATCC-10536) by agar dilution method. To be noted: Escherichia coli; read-out: MIC. It counts as functional. The method, boiled down:
as §1
Turning to `CCC[n+]1c(N)cc(N)nc1SCC1=C(C(=O)[O-])N2C(=O)C(NC(=O)/C(=N\OC(C)(C)C(=O)O)c3cnc(N)s3)C2SC1` (stereo unspecified), the MIC is 0.13 mg/L (≈ 0.199 µM).
On to `CC(C)(O/N=C(\C(=O)NC1C(=O)N2C(C(=O)O)=C(CSc3nc(O)cc(O)n3)CSC12)c1cnc(N)s1)C(=O)O` (stereo unspecified), for which the MIC came to 4 mg/L (≈ 6.54 µM).
As to `CC(C)(O/N=C(\C(=O)NC1C(=O)N2C(C(=O)[O-])=C(CSc3nc(N)cc(N)[n+]3N)CSC12)c1cnc(N)s1)C(=O)O` (stereo unspecified), the MIC amounted to 0.06 mg/L (≈ 0.096 µM).

In the next experiment the test system is Pseudomonas aeruginosa. The experiment is described as follows: In vitro minimum inhibitory concentration for Pseudomonas aeruginosa (ATCC-27853) by agar dilution method. It counts as functional. To be noted: Pseudomonas aeruginosa; read-out: MIC. The method, boiled down: as §1
Consider `CCC[n+]1c(N)cc(N)nc1SCC1=C(C(=O)[O-])N2C(=O)C(NC(=O)/C(=N\OC(C)(C)C(=O)O)c3cnc(N)s3)C2SC1` (stereo unspecified), for which the MIC amounted to 2 mg/L (≈ 3.07 µM).
The same measure, in the same setting: then `CC(C)(O/N=C(\C(=O)NC1C(=O)N2C(C(=O)O)=C(CSc3nc(O)cc(O)n3)CSC12)c1cnc(N)s1)C(=O)O` (stereo unspecified), with 32 mg/L (≈ 52.3 µM); and `CC(C)(O/N=C(\C(=O)NC1C(=O)N2C(C(=O)[O-])=C(CSc3nc(N)cc(N)[n+]3N)CSC12)c1cnc(N)s1)C(=O)O` (stereo unspecified), with 1 mg/L (≈ 1.6 µM).

In the next experiment the test system is Staphylococcus epidermidis. As to the kind of experiment: In vitro minimum inhibitory concentration for Staphylococcus epidermidis (ATCC-12228) by agar dilution method. It counts as functional. The note with it: Staphylococcus epidermidis; read-out: MIC. The method, boiled down:
as §1
With `CCC[n+]1c(N)cc(N)nc1SCC1=C(C(=O)[O-])N2C(=O)C(NC(=O)/C(=N\OC(C)(C)C(=O)O)c3cnc(N)s3)C2SC1` (stereo unspecified), the minimal inhibitory concentration (MIC) was found to be 2 mg/L (≈ 3.07 µM).
Take `CC(C)(O/N=C(\C(=O)NC1C(=O)N2C(C(=O)O)=C(CSc3nc(O)cc(O)n3)CSC12)c1cnc(N)s1)C(=O)O` (stereo unspecified): the MIC is above 128 mg/L.
On to `CC(C)(O/N=C(\C(=O)NC1C(=O)N2C(C(=O)[O-])=C(CSc3nc(N)cc(N)[n+]3N)CSC12)c1cnc(N)s1)C(=O)O` (stereo unspecified), for which the MIC came to 2 mg/L (≈ 3.2 µM).

A further experiment has as its system Enterobacter cloacae. As to the kind of experiment: In vitro minimum inhibitory concentration for Enterobacter cloacae (ATCC-27508) by agar dilution method. It counts as functional. To be noted: Enterobacter cloacae; read-out: MIC. The procedure, abridged:
as §1
In the case of `CCC[n+]1c(N)cc(N)nc1SCC1=C(C(=O)[O-])N2C(=O)C(NC(=O)/C(=N\OC(C)(C)C(=O)O)c3cnc(N)s3)C2SC1` (stereo unspecified), the MIC worked out at 0.03 mg/L (≈ 0.046 µM).
Regarding `CC(C)(O/N=C(\C(=O)NC1C(=O)N2C(C(=O)O)=C(CSc3nc(O)cc(O)n3)CSC12)c1cnc(N)s1)C(=O)O` (stereo unspecified), the MIC amounted to 1 mg/L (≈ 1.63 µM).
Take `CC(C)(O/N=C(\C(=O)NC1C(=O)N2C(C(=O)[O-])=C(CSc3nc(N)cc(N)[n+]3N)CSC12)c1cnc(N)s1)C(=O)O` (stereo unspecified): the MIC is 0.02 mg/L (≈ 0.032 µM).

The test system of a further experiment is Citrobacter freundii. The experiment is described as follows: In vitro minimum inhibitory concentration for Citrobacter freundii (ATCC-8090) by agar dilution method. The format is functional. To be noted: Citrobacter freundii; read-out: MIC. The procedure, abridged:
as §1
In the case of `CCC[n+]1c(N)cc(N)nc1SCC1=C(C(=O)[O-])N2C(=O)C(NC(=O)/C(=N\OC(C)(C)C(=O)O)c3cnc(N)s3)C2SC1` (stereo unspecified), the minimum inhibitory concentration (MIC) was 0.25 mg/L (≈ 0.384 µM).
The same measure, in the same setting: then `CC(C)(O/N=C(\C(=O)NC1C(=O)N2C(C(=O)O)=C(CSc3nc(O)cc(O)n3)CSC12)c1cnc(N)s1)C(=O)O` (stereo unspecified), with 8 mg/L (≈ 13.1 µM); and `CC(C)(O/N=C(\C(=O)NC1C(=O)N2C(C(=O)[O-])=C(CSc3nc(N)cc(N)[n+]3N)CSC12)c1cnc(N)s1)C(=O)O` (stereo unspecified), with 0.06 mg/L (≈ 0.096 µM).
